Reference: ChEMBL document CHEMBL3120102, “Structure-based design, synthesis and biological evaluation of novel anthra[1,2-d]imidazole-6,11-dione homologues as potential antitumor agents” (2013)

What was measured:
Assay type in all cases: functional
HT-29 = assay: Cytotoxicity against human HT-29 cells assessed as cell growth at 10 uM after 48 hrs by SRB assay; conditions: HT-29, 48 h, read-out: Activity
CAKI-1 = assay: Cytotoxicity against human CAKI-1 cells assessed as cell growth at 10 uM after 48 hrs by SRB assay; conditions: CAKI-1, 48 h, read-out: Activity
MDA-MB-468 = assay: Cytotoxicity against human MDA-MB-468 cells assessed as cell growth at 10 uM after 48 hrs by SRB assay; conditions: MDA-MB-468, 48 h, read-out: Activity
Outline: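 First stage of the NCI 60 human tumour cell line screen: a single dose is tested against every line. Cell growth is read as cellular protein by sulforhodamine B colorimetry after 48 h of drug exposure, with reference to a time-zero control and to untreated plates.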

## O=C1c2ccccc2C(=O)c2c1ccc1[nH]c(=S)[nH]c21
HT-29
  growth at 10 µM: 104%
CAKI-1
  growth at 10 µM: 91.2%
MDA-MB-468
  growth at 10 µM: 87.7%
